Data as given in ChEMBL document CHEMBL4364314, “Design, synthesis and biological evaluation of 6-deoxy O-spiroketal C-arylglucosides as novel renal sodium-dependent glucose cotransporter 2 (SGLT2) inhibitors for the treatment of type 2 diabetes” (Eur J Med Chem, 2019).

How the values were obtained:
[1] = Volume of distribution at steady state in mouse at 2 mg/kg, iv administered as single dose; type: ADME, organism-based; details: in vivo, read-out: Vdss
Outline: (§1)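 Mouse pharmacokinetics after a single intravenous dose of 2 mg/kg or a single oral dose of 10 mg/kg. Plasma parameters derived for each route; oral bioavailability calculated by comparing the two routes.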

Rattus norvegicus [2] = test: Effect on urine glucose concentration in Sprague-Dawley rat at 1 mg/kg, po administered as single dose measured after 24 hrs by glucose oxidase method (reference value: 0.28 +/- 0.16 mmol/L); type: functional
[3] = AUClast in mouse at 2 mg/kg, iv administered as single dose; type: ADME, organism-based; set-up: dose 2 mg/kg, route intravenous, time 0 - last; details: in vivo; outline: as §1
[4] = AUClast in mouse at 10 mg/kg, po administered as single dose; type: ADME, organism-based; set-up: dose 10 mg/kg, time 0 - last, route oral; details: in vivo; outline: as §1
[5] = Half-life in mouse at 10 mg/kg, po administered as single dose; type: ADME, organism-based; details: in vivo; outline: as §1
[6] = Cmax in mouse at 10 mg/kg, po administered as single dose; type: ADME, organism-based; set-up: dose 10 mg/kg, route oral; details: in vivo; outline: as §1
Mus musculus [7] = test: Effect on urine glucose concentration in C57BL/6J mouse at 1 mg/kg, po administered as single dose measured after 24 hrs by glucose oxidase method (reference value: 0.74 +/- 0.14 mmol/L); type: functional
Mus musculus [8] = test: Hypoglycemic activity in orally dosed C57BL/6J mouse assessed as glucose tolerance improvement administered as single dose measured after 120 mins post glucose challenge by OGTT; type: functional, organism-based
Outline: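 Male mice fasted overnight (14 h), then gavaged with 1 or 3 mg/kg or vehicle (0.9% NaCl, 0.5% methyl cellulose); n = 8. Glucose 3 g/kg given by gavage 2 h later. Blood glucose taken at -120, 0, 15, 30, 60, 90 and 120 min. AUC0-2 h by trapezoidal rule; t-test against vehicle.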

[9] = AUCinfinity in mouse at 10 mg/kg, po administered as single dose; type: ADME, organism-based; set-up: dose 10 mg/kg, time infinity, route oral; details: in vivo; outline: as §1
[10] = Mean residence time infinity in mouse at 2 mg/kg, iv administered as single dose; type: ADME, organism-based; details: in vivo; outline: as §1
[11] = Mean residence time infinity in mouse at 10 mg/kg, po administered as single dose; type: ADME, organism-based; details: in vivo; outline: as §1
Rattus norvegicus [12] = test: Effect on urinary volume in Sprague-Dawley rat at 1 mg/kg, po administered as single dose measured after 24 hrs (reference value: 24.17 +/- 7.11 mL); type: ADME, organism-based; details: in vivo
[13] = molecular target: T1, Sodium/glucose cotransporter 1 (Homo sapiens, UniProt P13866); test: Inhibition of human full length SGLT1 expressed in NIH3T3 cells measured after 1 hr in presence of [14C]-methyl-alpha -D-glucopyranoside by scintillation counter method; type: cell-based
T1 sequence (P13866 whole entry): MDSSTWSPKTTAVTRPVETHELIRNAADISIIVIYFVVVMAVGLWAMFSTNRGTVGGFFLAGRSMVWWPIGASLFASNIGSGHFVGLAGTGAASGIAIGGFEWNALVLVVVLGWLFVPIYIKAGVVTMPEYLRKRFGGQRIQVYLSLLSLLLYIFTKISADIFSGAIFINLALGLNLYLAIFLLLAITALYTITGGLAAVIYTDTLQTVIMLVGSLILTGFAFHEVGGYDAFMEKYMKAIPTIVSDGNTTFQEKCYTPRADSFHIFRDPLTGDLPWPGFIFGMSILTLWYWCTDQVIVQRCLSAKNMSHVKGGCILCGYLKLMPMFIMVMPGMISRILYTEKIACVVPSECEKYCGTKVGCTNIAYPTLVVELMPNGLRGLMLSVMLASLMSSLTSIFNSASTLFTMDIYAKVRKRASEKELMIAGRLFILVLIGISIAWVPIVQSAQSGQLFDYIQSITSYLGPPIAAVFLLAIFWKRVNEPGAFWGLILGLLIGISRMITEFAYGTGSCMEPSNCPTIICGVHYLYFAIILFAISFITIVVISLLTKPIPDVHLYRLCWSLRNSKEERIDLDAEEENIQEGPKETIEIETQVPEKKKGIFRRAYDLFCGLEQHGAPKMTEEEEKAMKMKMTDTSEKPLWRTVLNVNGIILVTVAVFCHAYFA
Outline: (§2)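 Stable NIH3T3 lines from retroviral transduction of full-length hSGLT1 or hSGLT2 (pBABE-puro, 8 µg/mL polybrene, puromycin 2 µg/mL selection for 2 weeks). Cells plated 2 days ahead, 2 mmol/L sodium butyrate added day 2. Read by scintillation counting. Compound-free buffer served as negative control, sodium-free N-methyl-glucamine buffer as blank.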

[14] = Tmax in mouse at 10 mg/kg, po administered as single dose; type: ADME, organism-based; details: in vivo; outline: as §1
[15] = Clearance in mouse at 2 mg/kg, iv administered as single dose; type: ADME, organism-based; details: in vivo; outline: as §1
[16] = Oral bioavailability in mouse at 10 mg/kg administered as single dose; type: ADME, organism-based; details: in vivo; outline: as §1
Rattus norvegicus [17] = test: Effect on urine glucose excretion in Sprague-Dawley rat 1 mg/kg, po administered as single dose measured after 24 hrs assessed per 100 grams (reference value: 0.51 +/- 0.40 mg); type: functional
[18] = AUCinfinity in mouse at 2 mg/kg, iv administered as single dose; type: ADME, organism-based; set-up: dose 2 mg/kg, route intravenous, time infinity; details: in vivo; outline: as §1
[19] = Half-life in mouse at 2 mg/kg, iv administered as single dose; type: ADME, organism-based; details: in vivo; outline: as §1
Mus musculus [20] = test: Effect on urine glucose excretion in C57BL/6J mouse at 1 mg/kg, po administered as single dose measured after 24 hrs assessed per 100 grams (reference value: 0.84 +/- 0.40 mg ); type: functional
[21] = molecular target: T2, Sodium/glucose cotransporter 2 (Homo sapiens, UniProt P31639); test: Inhibition of human full length SGLT2 expressed in NIH3T3 cells measured after 1 hr in presence of [14C]-methyl-alpha -D-glucopyranoside by scintillation counter method; type: cell-based; outline: as §2
T2 sequence (P31639 whole entry): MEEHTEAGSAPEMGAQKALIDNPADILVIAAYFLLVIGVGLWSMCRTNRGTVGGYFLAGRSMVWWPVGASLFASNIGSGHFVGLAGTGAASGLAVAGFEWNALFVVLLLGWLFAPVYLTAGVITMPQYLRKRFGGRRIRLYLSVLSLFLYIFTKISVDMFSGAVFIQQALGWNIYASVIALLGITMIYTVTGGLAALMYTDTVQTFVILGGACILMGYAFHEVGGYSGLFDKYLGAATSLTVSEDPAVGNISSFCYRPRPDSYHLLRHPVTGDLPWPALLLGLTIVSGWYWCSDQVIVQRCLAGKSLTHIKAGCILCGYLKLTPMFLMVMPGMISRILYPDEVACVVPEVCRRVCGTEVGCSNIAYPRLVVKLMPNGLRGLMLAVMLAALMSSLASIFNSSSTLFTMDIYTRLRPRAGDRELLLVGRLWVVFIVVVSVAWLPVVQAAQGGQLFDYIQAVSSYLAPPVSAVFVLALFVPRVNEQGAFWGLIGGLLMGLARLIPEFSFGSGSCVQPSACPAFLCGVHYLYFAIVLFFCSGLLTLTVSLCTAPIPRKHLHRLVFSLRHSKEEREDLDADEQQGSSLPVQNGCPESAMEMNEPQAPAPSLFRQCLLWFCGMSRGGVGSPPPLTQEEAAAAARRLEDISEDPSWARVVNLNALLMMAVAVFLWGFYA

Homo sapiens = species on record: Homo sapiens; test: Selectivity ratio of IC50 for human full length SGLT1 to IC50 for human full length SGLT2
Outline: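 Ratio of IC50 at hSGLT1 to IC50 at hSGLT2, both from the [14C]methyl-α-D-glucopyranoside uptake assay in stably transfected NIH3T3 cells.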

Mus musculus [22] = test: Effect on urinary volume in C57BL/6J mouse at 1 mg/kg, po administered as single dose measured after 24 hrs (reference value: 1.24 +/- 0.45 mL); type: ADME, organism-based; details: in vivo

Vd [1]: 10.1 L/kg
AUC(0-t) [3]: 1.13 µg·h/mL
AUC(0-t) [4]: 3.01 µg·h/mL
half-life [5]: 5.95 h
Cmax [6]: 0.74 µg/mL
AUC(0-inf) [9]: 5.58 µg·h/mL
MRT inf [10]: 13.1 h
MRT inf [11]: 8.9 h
Activity (Rattus norvegicus [12]): 24.67 mL
IC50 [13]: 1 µM
Tmax [14]: 0.33 h
clearance [15]: 1.19 L/h/kg
bioavailability [16]: 53.4%
AUC(0-inf) [18]: 2.32 µg·h/mL
half-life [19]: 10.8 h
IC50 [21]: 0.0045 µM
Ratio IC50 (Homo sapiens): 216
Activity (Mus musculus [22]): 1.21 mL
SMILES: CCc1ccc(Cc2cc3c(cc2C)CO[C@]32O[C@H](C)[C@@H](O)[C@H](O)[C@H]2O)s1
Activity (Rattus norvegicus [2]): 93.8 mmol/L
Activity (Mus musculus [7]): 92.99 mmol/L
Activity (Mus musculus [8]): Dose-dependent effect
Activity (Rattus norvegicus [17]): 134.23 mg
Activity (Mus musculus [20]): 110.53 mg
